22 compounds from ChEMBL document CHEMBL1139892 (J Nat Prod, 2007) can be followed below.

≈ marks a conversion by molar mass, not a printed value. Counter-ions that a name gives are not always drawn.

The term MIC denotes the least concentration at which growth counts as inhibited. The low end stands for greater potency, the high end for weaker potency. As usually defined, the IC50 is the concentration at which inhibition is half-maximal.

Assay [1] relates to Mycobacterium tuberculosis. Kind of assay: Antimycobacterial activity against Mycobacterium tuberculosis H37Ra by microplate Alamar Blue assay. The format is functional. The method, boiled down: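 M. tuberculosis H37Ra grown in Middlebrook 7H9 broth; growth read colorimetrically with Alamar Blue in microplates and reported as MIC; isoniazid and kanamycin sulfate included as reference drugs.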

The next assay deals with Plasmodium falciparum. Description: Antimalarial activity against multidrug-resistant Plasmodium falciparum K1 by micro culture radioisotope technique. The format is functional, organism-based.
The subject of another assay is Candida albicans. Description: Antifungal activity against Candida albicans by colorimetric method. The format is functional, organism-based.
The next assay deals with KB. Kind of assay: Cytotoxicity against KB cells by colorimetric method. The format is cell-based. To be noted: Homo sapiens. The method in brief: (§1)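 KB and BC cells were tested by the colorimetric method of Skehan and co-workers, with ellipticine as the reference compound.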
The nature of assay [2]: Cytotoxicity against BC cells by colorimetric method. The format is cell-based. To be noted: Homo sapiens. The method, boiled down: as §1
For assay [3], the target named is Prostaglandin G/H synthase 1 (Homo sapiens, UniProt P23219). Kind of assay: Inhibition of COX1 by radioimmunoassay method.
Assay [4] deals with T1, Prostaglandin G/H synthase 2 (Homo sapiens, UniProt P35354).
T1 sequence (P35354 whole entry): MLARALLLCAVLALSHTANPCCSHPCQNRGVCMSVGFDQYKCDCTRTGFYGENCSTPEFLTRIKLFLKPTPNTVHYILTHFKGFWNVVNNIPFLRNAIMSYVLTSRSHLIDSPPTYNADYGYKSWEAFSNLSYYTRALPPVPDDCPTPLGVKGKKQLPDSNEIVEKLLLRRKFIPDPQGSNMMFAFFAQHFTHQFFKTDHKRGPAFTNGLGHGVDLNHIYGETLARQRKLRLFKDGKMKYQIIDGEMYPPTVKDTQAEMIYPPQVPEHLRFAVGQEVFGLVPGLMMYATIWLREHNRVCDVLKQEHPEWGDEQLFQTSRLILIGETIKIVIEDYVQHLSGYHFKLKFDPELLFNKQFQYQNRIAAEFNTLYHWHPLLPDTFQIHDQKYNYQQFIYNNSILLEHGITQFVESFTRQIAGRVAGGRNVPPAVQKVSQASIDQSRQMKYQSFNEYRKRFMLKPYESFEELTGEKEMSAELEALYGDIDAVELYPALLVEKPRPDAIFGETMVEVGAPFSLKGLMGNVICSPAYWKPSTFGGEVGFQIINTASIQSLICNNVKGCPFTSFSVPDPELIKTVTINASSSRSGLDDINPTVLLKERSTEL
Kind of assay: Inhibition of COX2 by radioimmunoassay method.

Prostaglandin G/H synthase 1, sequence (P23219 whole entry): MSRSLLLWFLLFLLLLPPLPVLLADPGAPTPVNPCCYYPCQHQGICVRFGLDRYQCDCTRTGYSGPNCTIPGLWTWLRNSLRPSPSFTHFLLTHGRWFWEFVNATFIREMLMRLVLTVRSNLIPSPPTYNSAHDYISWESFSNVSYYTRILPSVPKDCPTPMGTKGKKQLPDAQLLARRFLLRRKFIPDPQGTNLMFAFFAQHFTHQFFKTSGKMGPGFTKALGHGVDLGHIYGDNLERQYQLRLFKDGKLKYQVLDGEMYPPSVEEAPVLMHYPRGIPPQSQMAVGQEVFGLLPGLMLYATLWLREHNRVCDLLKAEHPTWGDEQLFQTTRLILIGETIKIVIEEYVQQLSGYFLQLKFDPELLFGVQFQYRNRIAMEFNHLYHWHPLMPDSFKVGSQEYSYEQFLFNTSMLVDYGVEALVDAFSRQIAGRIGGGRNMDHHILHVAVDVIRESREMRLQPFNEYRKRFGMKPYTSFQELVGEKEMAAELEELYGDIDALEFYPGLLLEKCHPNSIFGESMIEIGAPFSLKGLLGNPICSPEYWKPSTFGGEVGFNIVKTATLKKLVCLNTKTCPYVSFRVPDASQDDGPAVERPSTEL

`Cc1c(O)cc2c(c1O)C(=O)C[C@@H](c1ccccc1)O2` showed an MIC in assay [1] of more than 741 µM. Besides, the IC50 with Plasmodium falciparum was more than 74 µM; in the assay with Candida albicans it was more than 185 µM; in the assay with KB, more than 74 µM; in assay [2], more than 74 µM.

Turning to `COc1cc(CCc2ccccc2O)cc(OC)c1`, in assay [1], inhibition of growth (MIC) required 194 µM (≈ 50 µg/mL). Further, the IC50 was more than 77.5 µM with Plasmodium falciparum, 49.6 µM with Candida albicans, more than 77.5 µM in the assay on KB and more than 77.5 µM in assay [2].

In assay [1], `COc1cc(CCc2ccccc2O)c(O)c(OC)c1` returned an MIC of 91.2 µM (≈ 25 µg/mL). Besides, the IC50 in the assay on Plasmodium falciparum was more than 72.9 µM; in the assay with Candida albicans, more than 182 µM; in the assay with KB it was more than 72.9 µM; in assay [2], more than 72.9 µM.

In assay [1], `COc1cc(O)cc(CCc2ccccc2)c1` showed an MIC of 219 µM (≈ 50 µg/mL). Further, the IC50 was more than 87.7 µM with Plasmodium falciparum, 68.4 µM in the assay with Candida albicans, 51.7 µM in the assay with KB and 72.3 µM in assay [2].

In the assay on Candida albicans, `C[C@@H]1[C@H](O)[C@@H](C)/C=C/C=C/C=C/C=C/C=C/C=C/C=C/[C@H](O[C@@H]2O[C@H](C)[C@@H](O)[C@H](N)[C@@H]2O)C[C@@H]2O[C@](O)(C[C@@H](O)C[C@@H](O)[C@H](O)CC[C@@H](O)C[C@@H](O)CC(=O)O[C@H]1C)C[C@H](O)[C@H]2C(=O)O` [AMPHOTERICIN B] showed an IC50 of 0.04 µM.

In the assay with Plasmodium falciparum, `C[C@H]1[C@@H](O)O[C@@H]2O[C@@]3(C)CC[C@H]4[C@H](C)CC[C@@H]1[C@@]24OO3` [ARTENIMOL] gave an IC50 of 0.0042 µM.

For `COc1cc(O)cc(CCc2ccccc2O)c1` [BATATASIN IV], in assay [1], the MIC was 205 µM (≈ 50 µg/mL). The IC50 in the assay on Plasmodium falciparum was more than 81.8 µM; in the assay with Candida albicans, more than 205 µM; in assay [3] it was more than 40.9 µM; in assay [4], more than 40.9 µM; with KB, more than 81.8 µM; in assay [2] it was more than 81.8 µM.

`COc1cc(OC)c(O)c([C@@H]2Cc3ccccc3O2)c1` [BAUHIBENZOFURIN A] displayed an MIC in assay [1] of 368 µM (≈ 100 µg/mL). For the same compound, the IC50 with Plasmodium falciparum is more than 73.5 µM; in the assay on Candida albicans, 130 µM; in the assay on KB, more than 73.5 µM; in assay [2] it was more than 73.5 µM.

For `COc1cc(CCc2ccccc2O)cc(O)c1C` [BAUHINOL E], in assay [1], the MIC was 194 µM (≈ 50 µg/mL). Besides, the IC50 was more than 77.5 µM in the assay with Plasmodium falciparum, more than 194 µM in the assay on Candida albicans, more than 77.5 µM in the assay on KB and more than 77.5 µM in assay [2].

Compound `COc1cc2c(c(O)c1C)Oc1cccc(O)c1CC2` [BAUHINOXEPIN C] showed an MIC in assay [1] of 184 µM (≈ 50 µg/mL). For the same compound, the IC50 is more than 73.5 µM with Plasmodium falciparum, 79.4 µM in the assay on Candida albicans, 44.8 µM with KB and 32.3 µM in assay [2].

For the compound `COc1c(C)c(O)cc2c1Oc1cccc(O)c1CC2` [BAUHINOXEPIN D], in assay [1], the MIC was determined as 184 µM (≈ 50 µg/mL). Also, the IC50 with Plasmodium falciparum is more than 73.5 µM; with Candida albicans, more than 184 µM; with KB it was 41.5 µM; in assay [2], 45.5 µM.

Consider `COc1c(C)c(OC)c2c(c1O)CCc1c(O)cccc1O2` [BAUHINOXEPIN E], for which, in assay [1], the MIC amounted to 331 µM (≈ 100 µg/mL). Besides, the IC50 in the assay with Plasmodium falciparum is more than 66.2 µM; in the assay with Candida albicans, more than 166 µM; in assay [3], more than 33.1 µM; in assay [4], more than 33.1 µM; with KB it was more than 66.2 µM; in assay [2], more than 66.2 µM.

Compound `COc1c(O)c(C)c(OC)c2c1CCc1c(O)cccc1O2` [BAUHINOXEPIN F] returned an MIC in assay [1] of 662 µM (≈ 200 µg/mL). The IC50 was more than 66.2 µM with Plasmodium falciparum; 77.8 µM in the assay with Candida albicans; more than 33.1 µM in assay [3]; 6.9 µM in assay [4]; 29.4 µM with KB; 27.4 µM in assay [2].

`COc1c(C)c(O)cc2c1Oc1ccccc1C(O)C2` (configuration not stated) [BAUHINOXEPIN G] had an MIC in assay [1] of 91.9 µM (≈ 25 µg/mL). For the same compound, the IC50 is more than 73.5 µM in the assay on Plasmodium falciparum, more than 184 µM in the assay on Candida albicans, more than 73.5 µM in the assay on KB and more than 73.5 µM in assay [2].

`COC1=C(C)C(=O)C2=C(CCc3c(O)cccc3O2)C1=O` [BAUHINOXEPIN H] registered an MIC in assay [1] of 87.4 µM (≈ 25 µg/mL). Also, the IC50 with Candida albicans was more than 175 µM; in assay [3], more than 34.9 µM; in assay [4], more than 34.9 µM; in the assay on KB, 15.7 µM; in assay [2], 11.5 µM.

For `COC1=C(C)C(=O)C2=C(CCc3cc(O)ccc3O2)C1=O` [BAUHINOXEPIN I], in assay [1], the MIC came out at 175 µM (≈ 50 µg/mL). Also, the IC50 in the assay on Plasmodium falciparum is 10.5 µM; in the assay on Candida albicans, more than 175 µM; in assay [3] it was more than 34.9 µM; in assay [4], 10.1 µM; with KB it was 38.8 µM; in assay [2], 41.9 µM.

For `COC1=CC(=O)C2=C(CCc3ccccc3O2)C1=O` [BAUHINOXEPIN J], the MIC in assay [1] is 24.4 µM (≈ 6.25 µg/mL). The IC50 in the assay with Plasmodium falciparum was 5.8 µM; in the assay on Candida albicans, more than 195 µM; in the assay on KB it was 10.5 µM; in assay [2], 12.1 µM.

In the case of `Cc1c(O)c(C)c2c(c1O)C(=O)C[C@@H](c1ccccc1)O2` [DEMETHOXYMATTEUCINOL], the MIC in assay [1] is more than 704 µM. Also, the IC50 with Plasmodium falciparum is 9.5 µM; in the assay on Candida albicans it was more than 176 µM; in the assay with KB, more than 70.4 µM; in assay [2], more than 70.4 µM.

`Oc1cc(O)cc(CCc2ccccc2)c1` [DIHYDROPINOSYLVIN] registered an MIC in assay [1] of 117 µM (≈ 25 µg/mL). Further, the IC50 in the assay with Plasmodium falciparum was more than 93.4 µM; in the assay with Candida albicans it was more than 234 µM; in assay [3], more than 46.7 µM; in assay [4], more than 46.7 µM; in the assay with KB it was more than 93.4 µM; in assay [2], more than 93.4 µM.

For `Cc1c2ccncc2c(C)c2c1[nH]c1ccccc12` [ELLIPTECINE], the IC50 in the assay with KB came out at 5.3 µM; in assay [2], 6.1 µM.

`NNC(=O)c1ccncc1` [ISONIAZID]: the MIC in assay [1] stood at 0.29 µM (≈ 0.0398 µg/mL).

Turning to `NC[C@H]1O[C@H](O[C@H]2[C@H](O)[C@@H](O[C@H]3O[C@H](CO)[C@@H](O)[C@H](N)[C@H]3O)[C@H](N)C[C@@H]2N)[C@H](O)[C@@H](O)[C@@H]1O` [KANAMYCIN SULFATE], the MIC in assay [1] is 3.43 µM.
